From PubChem BioAssay
Jurkat tox 60K – cytotoxicity toward Jurkat cells | inhibition, % at 4 µM | 1.2% of 56,000 active | Jurkat E6.1 viability, ATP luminescence, 48 h | AID 463;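 active means inhibition above the mean inhibition of all tested compounds plus 3 SD, cut at about 28% in these data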
SK-BR-3 tox 24h – SK-BR-3 proliferation inhibitors | SK-BR-3 viability, CellTiter-Glo ATP luminescence, 24 h; hits give low values | AID 847 | 0.47% of 41,000 active | viability, % at 10 µM;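 active means viability at or below the median of all test compounds minus 3 SD, in both replicates if run twice, cut at about 45% in these data; inconclusive means duplicate replicates that disagree with each other; inactive means viability above that cutoff in every replicate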;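 further: 100% = median untreated cell wells and 0% = median positive control drug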
HEK293 NFkB inh – inhibitors of the PMA/ionomycin-induced NF-kB reporter in HEK293 cells | HEK-293 NF-kB luciferase reporter, luminescence | inhibition, % at 3 µM | 0.21% of 62,000 active | AID 465;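 active means inhibition above the mean of all tested compounds plus 3 SD, cut at about 40% in these data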;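 further: 0% = stimulated DMSO wells and 100% = 10 µM reference inhibitor 5653914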
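Timing: 1 h pretreatment, 16 h stimulation, 37 °C; system: HEK-293 cells with stable firefly luciferase reporter driven by four HIV NF-kB elements; doses: 3 µM once, 0.30% DMSO; measured by: luciferase luminescence; control set: DMSO and 10 µM reference inhibitor; repeats: single test; reagent: PMA plus ionomycin mix as NF-kB-activating stimulus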
HER2 expr 66K – Her2 kinase expression inhibition | P04626 | SKBR-3 HER2 protein level, AlphaScreen, 18-24 h; hits give low values | HER2 level % of control, % at 10 µM | 0.69% of 65,000 active;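 active means HER2 level under 5% of the carrier-only control; inconclusive means no clear call, values can overlap the other calls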;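 further: 100% = DMSO carrier and 0% = 500 nM PU-H71 HSP90 inhibitor; lower value means stronger loss of Her2 protein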
The depositor's hits bear a star; ? = inconclusive; . = no result shown. Rows were chosen to be rich in hits. Some 2% of all compounds tested hit in one or more screens of this group.

SMILES	Jurkat tox 60K	SK-BR-3 tox 24h	HEK293 NFkB inh	HER2 expr 66K
O=C(Nc1nnc(-c2cccs2)o1)c1cccc(C(F)(F)F)c1	64*	.	0	48
COc1ccc(C2NC(=O)NC3=C2CCc2ccccc23)cc1 (stereo unspecified)	72*	78	0	34
O=C(NCc1ccc2c(c1)OCO2)c1ccccn1	-3	.	17	238
COc1ccc(-c2[nH]ncc2-c2ccc3c(c2)OCCO3)c(O)c1	8	97	30	33
CC(=O)Cn1c(C(F)(F)F)nc2ccccc21	4	.	14	91
COc1cccc(C2C=C(c3ccc(OC)cc3OC)Nc3nnnn32)c1 (stereo unspecified)	41*	?	-1	54
CCNc1nc(NC(C)C)nc(NS(=O)(=O)c2ccc(Cl)cc2)n1	9	42*	17	105
CCn1c(SCC(=O)NCc2ccco2)nc2c1c(=O)n(C)c(=O)n2C	-1	42*	2	107
CCOC(=O)c1sc2ncnc(N3CCN(C(=O)OCC)CC3)c2c1C	-1	42*	-4	140
Cc1cc(=O)oc2cc(OCC(=O)N3CCCC(C)C3)ccc12 (stereo unspecified)	-1	81	10	89
Cc1ccc(C(=O)Nc2ccc(S(=O)(=O)N3CCN(C)CC3)cc2)o1	-2	93	-3	127
c1cc2[nH]snc2c2nc(C3CC3)nc12	4	85	17	112
Cc1ccc(C)c2[nH]c(=O)c(CN(CCCN(C)C)C(=O)NCc3ccccc3)cc12	9	44*	18	107
CCOCCCNc1ncnc2c1[nH]c1ccccc12	26	93	7	82
CC(=O)N=c1c(C#N)cc2c(=O)n3cccc(C)c3nc2n1CC(C)C	-4	87	3	86
Cc1cc(NC(=O)CSc2nc3c(c(=O)n2-c2ccc(Br)cc2)SCC3)no1	2	40*	15	25
COc1ccc(C(=O)c2ccc(OC)c(N)c2)cc1N	62*	92	20	63
CCC(=NC(C)c1ccccc1)c1c(O)n(C)c(=O)n(C)c1=O (stereo unspecified)	54*	102	9	94
CCOC(=O)C1=C(N)n2c(s/c(=C\c3cccs3)c2=O)=C(C(=O)OCC)C1c1cccs1 (stereo unspecified)	86*	78	7	50
CC1CCCN(Cc2nc3c(c(=O)n(C)c(=O)n3C)n2CCCc2ccccc2)C1 (stereo unspecified)	4	95	5	91
CC1(C)Cc2c(sc3nc4n(c(=O)c23)CCC4)CO1	.	86	.	73
Cc1oc2cc3c(C(=O)OCCN(C)C)c(C)oc3cc2c1C(=O)OCCN(C)C	6	103	78*	83
CC1=C(C)C(=O)NC(Nc2nc(C)c3cc(C)cc(C)c3n2)N1 (stereo unspecified)	-1	.	1	-14*
Cn1cc(C(=O)c2ccc(Cl)cc2)cc1-c1nc2ccccc2n1C	42*	72	10	29
O=C(Cn1c(CC(=O)N2CCCC2)nc2ccccc21)NCc1ccccc1	-2	88	22	95
SMILES	Jurkat tox 60K	SK-BR-3 tox 24h	HEK293 NFkB inh	HER2 expr 66K
Cc1cc(C)nc(N2CCCC(C(=O)NCCc3ccc(F)cc3)C2)n1 (stereo unspecified)	-4	102	10	103
Cc1ccc(C)c(S(=O)(=O)c2c(N)n(/N=C/c3ccco3)c3nc4ccccc4nc23)c1	-4	95	7	82
Cc1cccc(OCC(=O)Nc2cc(C)c(C)cc2O)c1	1	84	-7	78
NC(=O)CSc1nnc2sc3ccccc3n12	-4	.	11	111
Cc1nc(C)c2c(=O)cc(-c3ccccc3)[nH]c2n1	54*	.	24	51
Cc1cc(C)cc(NS(=O)(=O)c2ccc3[nH]cc(C(=O)NCc4ccco4)c(=O)c3c2)c1	48*	48	18	63
CCOc1ccccc1N1CCN(Cc2ccc(OC)c(OC)c2)CC1	11	.	17	-20*
COc1ccc(-c2cc(C(F)(F)F)nc(SCCC(=O)Nc3cc(C)on3)n2)cc1	4	72	0	124
CCOC(=O)C1=C(N)n2c(s/c(=C\c3cccnc3)c2=O)=C(C(=O)OCC)C1c1cccnc1 (stereo unspecified)	0	109	27	99
COc1cccc(C2=CC(c3cccc(OC)c3OC)n3nnnc3N2)c1 (stereo unspecified)	67*	70	16	39
O=C(Nc1nnc(-c2ccccc2Cl)o1)c1cccnc1	8	77	-13	46
CCOC(=O)Cn1c2c(c(=N)c3ccccc31)CCC2	7	79	8	102
Cc1ccc(CCNC(=O)C2CCCN(c3nc4ccccc4o3)C2)cc1 (stereo unspecified)	-7	.	14	117
CC(C)(C)NC(=O)CSc1ncnc2c1nnn2Cc1ccccc1Cl	12	158	9	4.8*
COC(=O)c1sccc1NC(=O)c1csc(C)c1	-5	76	1	0.2*
N#CCSc1nc2cc(C(=O)N3CCC(C(N)=O)CC3)ccc2c2nc3ccccc3n12	18	.	15	-1.2*
Cc1ccc(-n2nnnc2SCC(=O)Nc2ccc3c(c2)COC3=O)cc1C	12	91	8	101
Cc1cccc(N(CC(=O)NCc2ccc3c(c2)OCO3)C(=O)CCC(=O)Nc2ccccn2)c1C	3	103	6	129
CC(C)Oc1ccc(NC(=O)c2ccncc2)cc1	13	72	-1	75
CC1CC(C)CN(S(=O)(=O)c2ccc(C(=O)Nc3nnc(-c4cccs4)o3)cc2)C1 (stereo unspecified)	44*	204	22	61
NC(=O)c1nsnc1-c1ccccc1O	-2	93	5	113
Cc1oc(-c2ccccc2Cl)nc1CSCC(=O)N1CCCC1	39*	.	87*	72
Cc1cc(NS(=O)(=O)c2cccs2)no1	3	99	-1	-30*
Cc1ccc(-c2cc3c(nn2)-c2ccccc2C3=O)cc1	16	95	62*	65
Cn1cc(S(=O)(=O)Nc2ccc(Br)cc2F)c(=O)n(C)c1=O	0	.	-8	107
SMILES	Jurkat tox 60K	SK-BR-3 tox 24h	HEK293 NFkB inh	HER2 expr 66K
O=S(=O)(c1ccc(F)cc1)N(CCO)CC(O)Cn1c2ccccc2c2ccccc21 (stereo unspecified)	.	?	5	-13*
O=S1(=O)CCC(N=Cc2cc(Br)ccc2O)C1 (stereo unspecified)	-3	106	13	169
N=c1sccn1CC(=O)Nc1cccc(Oc2ccccc2)c1	7	.	14	121
Cc1cc(C)cc(N(CC(=O)NCC2CCCO2)C(=O)CCC(=O)Nc2cc(C)on2)c1 (stereo unspecified)	-4	118	1	79
CC1CN(Cc2nc3c(c(=O)n(C)c(=O)n3C)n2Cc2ccc(Cl)cc2)CC(C)O1 (stereo unspecified)	-1	.	6	107
O=C(Nc1ccncc1)c1cccc(F)c1	-7	82	14	81
Cc1cc2nc(NC3=NCN(Cc4cccnc4)CN3)nc(C)c2cc1C	12	75	8	79
COC(=O)c1sccc1NC(=O)c1ccc(Cl)s1	2	98	1	4.0*
O=C(CSc1nc2ccccc2s1)Nc1ncccn1	0	89	10	85
